Our source for the -Log KB values is ChEMBL document CHEMBL1124822, “(8 beta)-6-methylergoline amide derivatives as serotonin antagonists: N1-substituent effects on vascular 5HT2 receptor activity” (J Med Chem, 1990).

A value given as a limit tells only on which side of the number the result lay.

For this experiment, the target named is Serotonin 2 (5-HT2) receptor (Rattus norvegicus) (UniProt P30994+P08909+P14842). The experiment can be described thus: Antagonistic activity against (5-hydroxytryptamine 2 receptor) serotonin-induced contractions in the rat jugular vein. Type of experiment: functional. The essentials: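 Isolated jugular vein segments mounted on two L-shaped needles, one tied to a transducer, in organ baths with 10 mL modified Krebs bicarbonate solution; 1-2 h equilibration. Control cumulative serotonin contraction curves were recorded, then the antagonist was incubated 1 h and the curves repeated, one antagonist concentration per tissue. K_B = [B]/(dose ratio − 1), using serotonin ED50 ratios; reported as −log K_B.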
Chain of Serotonin 2 (5-HT2) receptor (Rattus norvegicus) (P08909 whole entry, looked up): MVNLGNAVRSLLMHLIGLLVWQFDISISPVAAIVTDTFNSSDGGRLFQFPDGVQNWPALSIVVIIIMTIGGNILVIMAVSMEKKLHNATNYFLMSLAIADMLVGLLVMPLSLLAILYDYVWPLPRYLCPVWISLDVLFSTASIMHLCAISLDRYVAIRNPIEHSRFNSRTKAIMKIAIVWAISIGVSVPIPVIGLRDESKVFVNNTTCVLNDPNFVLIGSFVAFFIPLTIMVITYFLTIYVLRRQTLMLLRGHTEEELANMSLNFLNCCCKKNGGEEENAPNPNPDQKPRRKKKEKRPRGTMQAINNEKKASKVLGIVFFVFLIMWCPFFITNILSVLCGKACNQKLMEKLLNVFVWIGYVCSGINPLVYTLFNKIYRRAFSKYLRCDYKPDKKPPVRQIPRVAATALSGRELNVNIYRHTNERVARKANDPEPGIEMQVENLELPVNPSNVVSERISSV
Chain of Serotonin 2 (5-HT2) receptor (Rattus norvegicus) (P14842 whole entry, looked up): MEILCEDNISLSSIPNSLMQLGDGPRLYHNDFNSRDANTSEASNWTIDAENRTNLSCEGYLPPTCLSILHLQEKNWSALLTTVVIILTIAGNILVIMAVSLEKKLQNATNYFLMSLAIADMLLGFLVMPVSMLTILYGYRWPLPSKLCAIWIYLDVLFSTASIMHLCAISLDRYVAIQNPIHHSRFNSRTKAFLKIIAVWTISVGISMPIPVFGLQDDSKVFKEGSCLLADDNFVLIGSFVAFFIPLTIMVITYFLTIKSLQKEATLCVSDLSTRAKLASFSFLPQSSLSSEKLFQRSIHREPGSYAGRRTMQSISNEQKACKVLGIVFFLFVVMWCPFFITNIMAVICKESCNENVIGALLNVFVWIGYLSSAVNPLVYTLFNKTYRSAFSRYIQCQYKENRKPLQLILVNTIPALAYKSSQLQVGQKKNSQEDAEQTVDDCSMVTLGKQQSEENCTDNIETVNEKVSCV
Chain of Serotonin 2 (5-HT2) receptor (Rattus norvegicus) (P30994 whole entry, looked up): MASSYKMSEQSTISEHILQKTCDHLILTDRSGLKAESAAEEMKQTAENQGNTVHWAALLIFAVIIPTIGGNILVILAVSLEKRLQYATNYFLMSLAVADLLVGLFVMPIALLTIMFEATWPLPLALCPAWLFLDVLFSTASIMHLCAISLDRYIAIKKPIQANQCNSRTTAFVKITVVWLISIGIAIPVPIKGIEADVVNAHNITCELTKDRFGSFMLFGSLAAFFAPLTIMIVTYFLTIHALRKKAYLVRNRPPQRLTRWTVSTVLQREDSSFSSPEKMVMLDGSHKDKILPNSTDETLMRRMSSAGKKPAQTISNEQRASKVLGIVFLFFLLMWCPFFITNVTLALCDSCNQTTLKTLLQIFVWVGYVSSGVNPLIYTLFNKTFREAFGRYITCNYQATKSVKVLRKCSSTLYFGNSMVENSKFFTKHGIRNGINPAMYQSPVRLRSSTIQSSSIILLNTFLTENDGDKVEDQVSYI
For `CCC(CC)n1cc2c3c(cccc31)[C@H]1C[C@@H](C(=O)NC3CCCCC3)CN(C)[C@@H]1C2`, the -Log KB came out at 7.8.

Regarding `CCn1cc2c3c(cccc31)[C@H]1C[C@@H](C(=O)NC3CCCCC3)CN(C)[C@@H]1C2`, the -Log KB was 9.25.

Regarding `CN1C[C@H](C(=O)NC2CCCC2)C[C@@H]2c3cccc4[nH]cc(c34)C[C@H]21`, the -Log KB was determined as 8.87.

As for `CN1C[C@H](C(=O)NC2CCCCC2)C[C@@H]2c3cccc4[nH]cc(c34)C[C@H]21`, the -Log KB came out at 9.24.

With `CCn1cc2c3c(cccc31)[C@H]1C[C@@H](C(N)=O)CN(C)[C@@H]1C2`, the -Log KB was 8.44.

Compound `CC(C)n1cc2c3c(cccc31)[C@H]1C[C@@H](C(=O)NC3CCCC3)CN(C)[C@@H]1C2` registered a -Log KB of 10.3.

As to `CC(C)n1cc2c3c(cccc31)[C@H]1C[C@@H](C(=O)NC3CCCCC3)CN(C)[C@@H]1C2`, the -Log KB was determined as 9.67.

As for `CCCCn1cc2c3c(cccc31)[C@H]1C[C@@H](C(=O)NC3CCCCC3)CN(C)[C@@H]1C2`, the -Log KB was 7.5.

Regarding `CN1C[C@H](CC(=O)NC2CCCCC2)C[C@@H]2c3cccc4[nH]cc(c34)C[C@H]21`, the -Log KB was 8.05.

Consider `CN1C[C@H](C(=O)NC2CCCC2)C[C@@H]2c3cccc4c3c(cn4C)C[C@H]21`, for which the -Log KB came to 9.23.

Turning to `COC1CCC(C(=O)N[C@@H]2C[C@@H]3c4cccc5c4c(cn5C)C[C@H]3N(C)C2)CC1` (stereo partly specified), the -Log KB worked out at 8.71.

For `CN1C[C@H](C(N)=O)C[C@@H]2c3cccc4c3c(cn4C)C[C@H]21`, the -Log KB came to 7.81.

The compound `CCn1cc2c3c(cccc31)[C@H]1C[C@@H](C(=O)NC3CCCC3)CN(C)[C@@H]1C2` showed a -Log KB of 9.8.

In turn, `CN1C[C@H](C(=O)NC2CCCCC2)C[C@@H]2c3cccc4c3c(cn4C)C[C@H]21` yielded a -Log KB of 9.7.

Consider `CC(C)Cn1cc2c3c(cccc31)[C@H]1C[C@@H](C(=O)NC3CCCCC3)CN(C)[C@@H]1C2`, for which the -Log KB is less than 7.

Turning to `CN1C[C@H](CC(=O)NC2CCCCC2)C[C@@H]2c3cccc4c3c(cn4C)C[C@H]21`, the -Log KB is 8.97.

In turn, `CC(C)n1cc2c3c(cccc31)[C@H]1C[C@@H](CC(=O)NC3CCCCC3)CN(C)[C@@H]1C2` gave a -Log KB of 8.88.

As to `CCC(CC)n1cc2c3c(cccc31)[C@H]1C[C@@H](C(=O)NC3CCCC3)CN(C)[C@@H]1C2`, the -Log KB is 7.3.

With `CN1C[C@H](C(N)=O)C[C@@H]2c3cccc4[nH]cc(c34)C[C@H]21`, the -Log KB turned out to be 7.

In turn, `COC1CCC(C(=O)N[C@@H]2C[C@@H]3c4cccc5c4c(cn5C(C)C)C[C@H]3N(C)C2)CC1` (stereo partly specified) displayed a -Log KB of 9.64.

Turning to `CC(C)n1cc2c3c(cccc31)[C@H]1C[C@@H](C(N)=O)CN(C)[C@@H]1C2`, the -Log KB was found to be 8.7.

Turning to `CN1C[C@H](C(=O)NC2CCCCC2)C[C@@H]2c3cccc4c3c(cn4Cc3ccccc3)C[C@H]21`, the -Log KB was less than 7.

`CN1C[C@H](C(=O)NC2CCCCC2)C[C@@H]2c3cccc4c3c(cn4C3CCCC3)C[C@H]21` displayed a -Log KB of less than 7.

On to `C=CCn1cc2c3c(cccc31)[C@H]1C[C@@H](C(=O)NC3CCCCC3)CN(C)[C@@H]1C2`, for which the -Log KB was 8.15.

Compound `CCn1cc2c3c(cccc31)[C@H]1C[C@@H](NC(=O)C3CCC(OC)CC3)CN(C)[C@@H]1C2` (stereo partly specified) came in with a -Log KB of 9.43.

As to `CN1C[C@H](c2nnnn2C2CCCCC2)C[C@@H]2c3cccc4c3c(cn4C)C[C@H]21`, the -Log KB was less than 7.

For the compound `CC(C)Cn1cc2c3c(cccc31)[C@H]1C[C@@H](C(=O)NC3CCCC3)CN(C)[C@@H]1C2`, the -Log KB is less than 7.

Take `CN1C[C@H](c2nnnn2C2CCCCC2)C[C@@H]2c3cccc4[nH]cc(c34)C[C@H]21`: the -Log KB is less than 6.52.

The compound `CCCCCCCCn1cc2c3c(cccc31)[C@H]1C[C@@H](C(=O)NC3CCCCC3)CN(C)[C@@H]1C2` showed a -Log KB of less than 7.

On to `CC(C)n1cc2c3c(cccc31)[C@H]1C[C@@H](c3nnnn3C3CCCCC3)CN(C)[C@@H]1C2`, for which the -Log KB was less than 8.

On to `CCCn1cc2c3c(cccc31)[C@H]1C[C@@H](C(=O)NC3CCCCC3)CN(C)[C@@H]1C2`, for which the -Log KB was 8.
